# Measurements: ChEMBL document CHEMBL1124666, “Novel linked antiviral and antitumor agents related to netropsin and distamycin: synthesis and biological evaluation” (1989)
# Experiments:
# [1] = system: Human alphaherpesvirus 2; experiment: Minimum inhibitory concentration against Herpes simplex virus 2(G); format: functional
# [2] = system: Human alphaherpesvirus 1; experiment: Minimum inhibitory concentration against Herpes simplex virus 1(KOS); format: functional
# [3] = Minimum cytotoxic concentration in primary rabbit kidney (PRK) cell cultures; format: functional, Oryctolagus cuniculus
# [4] = system: Vesicular stomatitis virus; experiment: Minimum inhibitory concentration against Vesicular stomatitis virus; format: functional
# [5] = system: Vaccinia virus; experiment: Minimum inhibitory concentration against Vaccinia virus; format: functional; conditions: Orthopoxvirus vaccinia
# [6] = system: Vaccinia virus; experiment: Minimum cytotoxic concentration against vaccinia virus embryonic skin muscle cell cultures; format: functional; conditions: Orthopoxvirus vaccinia
# [7] = system: Vaccinia virus; experiment: Minimum cytotoxic concentration against vaccinia virus in HeLa cell cultures; format: functional; conditions: Orthopoxvirus vaccinia
# [8] = system: Vaccinia virus; experiment: Minimum cytotoxic concentration against vaccinia virus in Vero cell cultures; format: functional; conditions: Orthopoxvirus vaccinia
# [9] = system: Vaccinia virus; experiment: Minimum inhibitory concentration against vaccinia virus embryonic skin muscle cell cultures; format: functional; conditions: Orthopoxvirus vaccinia
# [10] = system: Vaccinia virus; experiment: Minimum inhibitory concentration against vaccinia virus in Vero cell cultures of experiment 1; format: functional; conditions: Orthopoxvirus vaccinia
# [11] = system: Vaccinia virus; experiment: Minimum inhibitory concentration against vaccinia virus in Vero cell cultures of experiment 2; format: functional; conditions: Orthopoxvirus vaccinia
# [12] = system: Vaccinia virus; experiment: Minimum inhibitory concentration against vaccinia virus in primary rabbit kidney cell cultures of experiment 1; format: functional; conditions: Orthopoxvirus vaccinia
# [13] = system: Vaccinia virus; experiment: (§1) Minimum inhibitory concentration against vaccinia virus in primary rabbit kidney cell cultures of experiment 2; format: functional, Orthopoxvirus vaccinia; conditions: Orthopoxvirus vaccinia; read-out: MIC
# [14] = system: Vaccinia virus; experiment: as §1; format: functional; conditions: Orthopoxvirus vaccinia
# [15] = system: Vaccinia virus; experiment: Minimum cytotoxic concentration against vaccinia virus in primary rabbit kidney cell cultures; format: functional; conditions: Orthopoxvirus vaccinia
# [16] = system: Calf thymus DNA; experiment: Relative binding constant to calf thymus DNA; format: nucleic-acid assay; conditions: Bos taurus
# Procedure, shortened: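 Ethidium displacement: Tris-EDTA buffer pH 8 with 1.3 μM ethidium bromide and calf thymus DNA (1.35 μM final); drug aliquots added, fluorescence read after a few minutes' equilibration (excitation 525 nm, emission 600 nm). Drug level giving 50% fluorescence decrease converted to relative binding constant taking ethidium binding constant as 10^7 M-1.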
# [17] = system: FM3A; experiment: Inhibitory effect on the proliferation of murine mammary carcinoma (FM3A ) cells; format: functional; conditions: Mus musculus, read-out: ID50 (the source's name)
# [18] = system: L1210; experiment: Inhibitory effect on the proliferation of murine leukemia (L1210 ) cells; format: functional; conditions: Mus musculus, read-out: ID50 (the source's name)
# [19] = system: Raji; experiment: Inhibitory effect on the proliferation of human B lymphoblast (Raji ) cells; format: functional; conditions: read-out: ID50 (the source's name)
# [20] = system: P388; experiment: Inhibitory effect on the proliferation of murine leukemia (P388) cells; format: functional; conditions: Mus musculus, read-out: ID50 (the source's name)
# [21] = Inhibitory effect on the proliferation of human T-lymphoblast (Molt/4F ) cells; format: functional; conditions: read-out: ID50 (the source's name)
# [22] = Inhibition of Moloney Murine Leukemia Associated Reverse Transcriptase; format: functional, Mus musculus
# [23] = system: Vaccinia virus; experiment: Minimum inhibitory concentration against vaccinia virus in HeLa cell cultures; format: functional; conditions: Orthopoxvirus vaccinia
SMILES,MIC [1] [µg/mL],MIC [2] [µg/mL],MCC [3] [µg/mL],MIC [4] [µg/mL],MIC [5] [µg/mL],MCC [6] [µg/mL],MCC [7] [µg/mL],MCC [8] [µg/mL],MIC [9] [µg/mL],MIC [10] [µg/mL],MIC [11] [µg/mL],MIC [12] [µg/mL],MIC [13] [µg/mL],MIC [14] [µg/mL],MCC [15] [µg/mL],Binding constant [16] [M⁻¹],IC50 [17] [µg/mL],IC50 [18] [µg/mL],IC50 [20] [µg/mL],ID50 [22] [µg/mL],other results
Nc1ncnc2c1ccn2[C@@H]1O[C@H](CO)[C@@H](O)[C@H]1O [TUBERCIDIN],> 0.4,> 0.4,>1,0.2,> 0.1,> 0.1,> 1,> 0.4,0.07,0.02,0.02,> 0.1,0.2,0.2,> 0.4,,,,,,
Nc1nccc2c1ncn2[C@@H]1C[C@H](CO)[C@@H](O)[C@H]1O [3-DEAZAARISTEROMYCIN A],300,> 400,>400,0.7,2,> 400,> 400,> 200,2,0.2,0.2,2,0.7,2,> 400,,,,,,
Cl.Cl.Cn1cc(NC(=O)c2cc(NC(=O)CCCCCC(=O)Nc3cc(C(=O)Nc4cc(C(=O)NCCC(=N)N)n(C)c4)n(C)c3)cn2C)cc1C(=O)NCCC(=N)N,70,150,400,> 200,2,200,> 200,> 200,0.7,20,20,7,20,7,> 200,1.2e+07,> 100,> 100,4.4,72.5,IC50 [19]: 11.1 µg/mL; IC50 [21]: 5.74 µg/mL
O=C(O)C1=CC(=C(c2ccc(O)c(C(=O)O)c2)c2ccc(O)c(C(=O)O)c2)C=CC1=O [AURINTRICARBOXYLIC ACID],,,,,,,,,,,,,,,,,,,,1.42,
Cn1cc(NC(=O)c2cc(NC(=O)c3cc(NC=O)cn3C)cn2C)cc1C(=O)NCCC(=N)N [STALLIMYCIN],,,,,,,,,,,,,,,,8e+06,31,27,> 20,,IC50 [19]: 24 µg/mL
Cl.Cl.Cn1cc(NC(=O)c2cc(NC(=O)CCCCCCCCCCC(=O)Nc3cc(C(=O)Nc4cc(C(=O)NCCC(=N)N)n(C)c4)n(C)c3)cn2C)cc1C(=O)NCCC(=N)N,7,> 10,>40,> 10,2,> 40,> 40,> 100,0.2,> 40,,2,,,> 40,2.2e+07,,,4.8,9.1,MIC [23]: 2 µg/mL
Cn1cc(NC(=O)c2cc(NC(=O)CNC(=N)N)cn2C)cc1C(=O)NCCC(=N)N,,,,,,,,,,,,,,,,1.9e+07,,,,,
Cl.Cl.Cn1cc(NC(=O)c2cc(NC(=O)CCCCCCCC(=O)Nc3cc(C(=O)Nc4cc(C(=O)NCCC(=N)N)n(C)c4)n(C)c3)cn2C)cc1C(=O)NCCC(=N)N,> 40,> 40,>100,> 100,0.2,> 100,> 200,> 200,0.7,40,70,7,20,7,> 100,9e+06,32,10.8,0.75,34.2,IC50 [19]: 4.36 µg/mL; IC50 [21]: 3.3 µg/mL
Cl.Cl.Cn1cc(NC(=O)c2cc(NC(=O)CCCC(=O)Nc3cc(C(=O)Nc4cc(C(=O)NCCC(=N)N)n(C)c4)n(C)c3)cn2C)cc1C(=O)NCCC(=N)N,200,> 200,>200,> 200,7,400,> 400,> 400,7,70,150,20,40,20,> 200,1.8e+07,> 100,> 100,6.4,39.9,IC50 [19]: > 100 µg/mL; IC50 [21]: > 100 µg/mL
Cl.Cl.Cn1cc(NC(=O)c2cc(NC(=O)CCCCCCCCC(=O)Nc3cc(C(=O)Nc4cc(C(=O)NCCC(=N)N)n(C)c4)n(C)c3)cn2C)cc1C(=O)NCCC(=N)N,> 10,> 10,>40,> 10,0.7,> 100,100,> 40,0.2,20,> 40,2,20,2,> 40,1.7e+07,22.1,4.21,0.98,20.9,IC50 [19]: 3.24 µg/mL; IC50 [21]: 2.97 µg/mL
NC(=O)c1ncn([C@@H]2O[C@H](CO)[C@@H](O)[C@H]2O)n1 [RIBAVIRIN],300,> 400,>400,> 400,20,> 400,> 400,> 400,70,7,20,20,20,7,> 400,,,,,,
Cn1cc(NC(=O)c2cc(NC(=O)CCC(=O)Nc3cc(C(=O)Nc4cc(C(=O)NCCC(=N)N)n(C)c4)n(C)c3)cn2C)cc1C(=O)NCCC(=N)N,,,,,,,,,,,,,,,,7.2e+07,,,,,
Cl.Cl.Cn1cc(NC(=O)c2cc(NC(=O)CCCCC(=O)Nc3cc(C(=O)Nc4cc(C(=O)NCCC(=N)N)n(C)c4)n(C)c3)cn2C)cc1C(=O)NCCC(=N)N,> 10,> 10,>40,> 10,0.7,100,> 400,> 400,7,1,2,100,0.7,2,> 40,1e+07,57.8,24.3,1.05,57.2,IC50 [19]: 13.3 µg/mL; IC50 [21]: 5.62 µg/mL
Cl.Cl.Cn1cc(NC(=O)c2cc(NC(=O)CCCCCCC(=O)Nc3cc(C(=O)Nc4cc(C(=O)NCCC(=N)N)n(C)c4)n(C)c3)cn2C)cc1C(=O)NCCC(=N)N,> 10,> 10,>10,> 10,0.2,> 200,> 200,> 40,0.07,7,7,0.7,2,2,> 40,2.5e+07,3.15,3.34,0.7,21.3,IC50 [19]: 2.14 µg/mL; IC50 [21]: 1.74 µg/mL
Cl.Cl.Cn1cc(NC(=O)c2cc(NC(=O)c3cc(NC(=O)CCC(=O)Nc4cc(C(=O)Nc5cc(C(=O)Nc6cc(C(=O)NCCC(=N)N)n(C)c6)n(C)c5)n(C)c4)cn3C)cn2C)cc1C(=O)NCCC(=N)N,,,,,,> 4,> 20,> 4,> 4,> 4,> 4,> 4,> 10,> 4,> 4,,4.29,> 100,> 20,>400,IC50 [19]: 41.4 µg/mL; IC50 [21]: 2.85 µg/mL
Cl.Cl.Cn1cc(NC(=O)c2cc(NC(=O)CC(=O)Nc3cc(C(=O)Nc4cc(C(=O)NCCC(=N)N)n(C)c4)n(C)c3)cn2C)cc1C(=O)NCCC(=N)N,> 4,> 4,>10,> 10,0.2,> 40,> 40,> 40,0.2,2,2,2,2,2,40,3.6e+07,5.87,28.5,0.91,39,IC50 [19]: 3.39 µg/mL; IC50 [21]: 2.85 µg/mL
